Results published in ChEMBL document CHEMBL1133513, “Synthesis and biological activity of novel 5-fluoro-2'-deoxyuridine phosphoramidate prodrugs” (J Med Chem, 2000).
pIC50: −log10 of the molar value.

Key:
Type in all cases: functional, cell-based
L1210 [1] = experiment: Growth inhibition in L1210 mouse Leukemia cells for a treatment time of 2 hr; conditions: L1210, 2 h
Procedure, shortened: (§1)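 L1210 cells in exponential growth, 3–6 × 10^4/mL in Fischer's medium with 10% horse serum, 1% glutamine, 1% antibiotic–antimycotic. Drug added from ethanol dilutions (50 μL per 10 mL), exposure 2, 8, 24 or 48 h. Cells then spun down, resuspended in drug-free medium, counted 48 h after treatment start. IC50 read from percent-of-control count versus concentration plots.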

L1210 [2] = experiment: Growth inhibition in L1210 mouse Leukemia cells for a treatment time of 24 hr; conditions: L1210, 24 h; procedure, shortened: as §1
L1210 [3] = experiment: Growth inhibition in L1210 mouse Leukemia cells for a treatment time of 48 hr; conditions: L1210, 48 h; procedure, shortened: as §1
L1210 [4] = experiment: Growth inhibition in L1210 mouse Leukemia cells for a treatment time of 8 hr; conditions: L1210, 8 h; procedure, shortened: as §1

Row | SMILES | pIC50 (L1210 [1]) | pIC50 (L1210 [2]) | pIC50 (L1210 [3]) | pIC50 (L1210 [4])
1 | CN(CCBr)P(=O)(NCC1OC(n2cc(F)c(=O)[nH]c2=O)CC1O)OCc1ccc([N+](=O)[O-])o1 (stereo not given) | 5.96 | 6.97 | 7.47 | 6.30
2 | O=c1[nH]cc(F)c(=O)[nH]1 [FLUOROURACIL] |  |  | 6.90 | 
